Results: ChEMBL document CHEMBL5674869, “The Histone Methyltransferase Inhibitor A-366 Uncovers a Role for G9a/GLP in the Epigenetics of Leukemia” (PLoS One, 2015)
The source made the active and inactive calls. The rule behind the calls is not given here.

What was measured:
HL-60 = assay: Antiproliferative activity against human HL-60 cells after 14 days by Cell-titer Glo assay; assay type: functional, cell-based; settings: time 14.0 day
Summary of the method: (§1)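 Leukemia cells (MV4;11 or HL-60) in medium with 10% FBS were treated with a dose range of compound for 14 days. Proliferation was read by CellTiter-Glo endpoint, with inhibition set against untreated controls and cell-free wells as 100% inhibition. Viability was also measured in parallel by trypan blue exclusion.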

MDA-MB-231 [1] = assay: Antiproliferative activity against human MDA-MB-231 cells assessed as effect on colony formation at 0.1 to 10 uM after 14 days by crystal violet staining based clonogenic assay; assay type: functional, cell-based; settings: dose 0.1-10 µM, time 14.0 day
Summary of the method: (§2)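 Clonogenic assay: 500 live cells per well were seeded into six-well plates in drug-free medium. Compound diluted in culture medium was added 24 h later. Cells were cultured at 37°C, then fixed and stained with 0.2% crystal violet. Colonies were counted on an automated colony counter.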

MV4-11 [2] = assay: Induction of cell morphology change in human MV4-11 cells assessed as increase in cytoplasm-nucleus ratio and nuclear lobulation at 5 uM after 10 days by Wright- Geimsa staining analysis; assay type: functional, cell-based; settings: time 10.0 day
Summary of the method: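 MV4;11 cells exposed to DMSO or 5 μM compound for 10 days, then stained with a Wright-Giemsa kit. Morphology was examined for cytoplasm:nucleus ratio and nuclear lobulation.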

Mus musculus = assay: Decrease in H3K9me2 level in SCID/beige mouse tumor xenografted with human MV4-11 cells at 30 mg/kg/day via osmotic-mini pump for 7 days by alphaLisa assay; assay type: functional, organism-based; settings: Neoplasm, time 7.0 day
Summary of the method: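 Female SCID-beige mice, 6–8 weeks old, received 5 x 10^6 MV4;11 cells in 50% Matrigel subcutaneously in the flank. At about 200 mm3, compound was given at 30 mg/kg/day by osmotic mini-pump in 98% PEG-400/2% Tween-80. In the PK/PD arm, tumors were harvested at the stated day and H3K9me2 was measured by AlphaLISA relative to vehicle.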

MV4-11 [3] = assay: Antiproliferative activity against human MV4-11 cells after 14 days by Cell-titer Glo assay; assay type: functional, cell-based; settings: time 14.0 day; summary of the method: as §1
[4] = target: T1, Histone-lysine N-methyltransferase EHMT2 (Homo sapiens) (UniProt Q96KQ7); assay: Inhibition of G9a in human PC-3 cells assessed as effect on H3k4me2 levels at 0.3 to 3 uM after 72 hrs by Western blot analysis; assay type: cell-based; settings: dose 0.3-3 µM
T1 sequence (whole entry): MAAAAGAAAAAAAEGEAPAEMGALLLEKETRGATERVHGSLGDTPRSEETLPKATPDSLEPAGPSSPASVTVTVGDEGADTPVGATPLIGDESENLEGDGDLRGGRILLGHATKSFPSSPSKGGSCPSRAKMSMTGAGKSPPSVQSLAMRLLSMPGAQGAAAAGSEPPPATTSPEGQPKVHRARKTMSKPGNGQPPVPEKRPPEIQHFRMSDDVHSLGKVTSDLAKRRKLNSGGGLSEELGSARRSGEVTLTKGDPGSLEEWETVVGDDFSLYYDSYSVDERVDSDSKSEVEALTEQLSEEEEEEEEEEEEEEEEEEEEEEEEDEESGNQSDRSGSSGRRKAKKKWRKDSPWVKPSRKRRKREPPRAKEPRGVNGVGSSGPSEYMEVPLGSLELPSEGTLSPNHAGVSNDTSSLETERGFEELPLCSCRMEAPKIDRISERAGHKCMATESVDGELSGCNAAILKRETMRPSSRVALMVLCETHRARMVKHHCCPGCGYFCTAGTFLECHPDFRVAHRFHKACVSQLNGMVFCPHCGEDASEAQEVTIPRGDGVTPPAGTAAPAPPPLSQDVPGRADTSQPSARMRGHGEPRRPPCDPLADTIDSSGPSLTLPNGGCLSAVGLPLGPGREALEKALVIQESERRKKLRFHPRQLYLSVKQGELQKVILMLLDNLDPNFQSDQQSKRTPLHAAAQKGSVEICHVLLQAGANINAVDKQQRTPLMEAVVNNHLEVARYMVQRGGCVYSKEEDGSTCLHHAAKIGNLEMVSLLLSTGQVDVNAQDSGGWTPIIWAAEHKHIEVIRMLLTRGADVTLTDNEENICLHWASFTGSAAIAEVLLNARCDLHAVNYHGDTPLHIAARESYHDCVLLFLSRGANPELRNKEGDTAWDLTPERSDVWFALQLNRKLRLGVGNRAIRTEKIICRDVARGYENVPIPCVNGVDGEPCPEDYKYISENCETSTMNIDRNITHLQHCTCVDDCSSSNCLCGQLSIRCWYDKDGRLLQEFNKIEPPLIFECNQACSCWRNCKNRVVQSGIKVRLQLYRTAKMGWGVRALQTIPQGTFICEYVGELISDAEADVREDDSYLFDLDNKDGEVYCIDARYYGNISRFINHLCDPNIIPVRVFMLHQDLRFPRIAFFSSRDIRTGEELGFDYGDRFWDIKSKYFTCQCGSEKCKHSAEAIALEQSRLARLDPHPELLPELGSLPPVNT
Summary of the method: (§3)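 PC-3 prostate cells incubated with DMSO, 0.3 or 3 μM compound for 72 h. Lysates probed by western blot with antibodies to H3K9me2, H3K4me2, H3K4me3, H3K9me3, H4K20me1, H4K20me3, H3K36me2 and H3K27me3.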

[5] = Drug level in SCID/beige mouse brain xenografted with human MV4-11 cells at 30 mg/kg/day via osmotic-mini pump; assay type: ADME, organism-based; settings: in vivo
Summary of the method: (§4)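 Tumor-bearing SCID-beige female mice (6–8 wk) with subcutaneous flank MV4;11 xenografts (5 x 10^6 cells in 50% Matrigel, grown to ~200 mm3). Compound given by osmotic mini-pump at 30 mg/kg/day in 98% PEG-400/2% Tween-80. Separate PK/PD arm sacrificed after 2, 7 and 14 days of treatment; plasma and tissues collected and analyzed for drug levels.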

[6] = target: T1, Histone-lysine N-methyltransferase EHMT2 (Homo sapiens); assay: Inhibition of G9a in human PC-3 cells assessed as effect on H4k20me1 levels at 0.3 to 3 uM after 72 hrs by Western blot analysis; assay type: cell-based; settings: dose 0.3-3 µM; summary of the method: as §3
[7] = Drug level in SCID/beige mouse tumor xenografted with human MV4-11 cells at 30 mg/kg/day via osmotic-mini pump; assay type: ADME, organism-based, Neoplasm; settings: in vivo; summary of the method: as §4
[8] = target: T1, Histone-lysine N-methyltransferase EHMT2 (Homo sapiens); assay: Inhibition of G9a in human PC-3 cells assessed as effect on H3k36me2 levels at 0.3 to 3 uM after 72 hrs by Western blot analysis; assay type: cell-based; settings: dose 0.3-3 µM; summary of the method: as §3
MCF7 = assay: Antiproliferative activity against human MCF7 cells assessed as effect on colony formation at 0.1 to 10 uM after 14 days by crystal violet staining based clonogenic assay; assay type: functional, cell-based; settings: dose 0.1-10 µM, time 14.0 day; summary of the method: as §2
[9] = target: T1, Histone-lysine N-methyltransferase EHMT2 (Homo sapiens); assay: Inhibition of G9a in human PC-3 cells assessed as effect on H3k4me3 levels at 0.3 to 3 uM after 72 hrs by Western blot analysis; assay type: cell-based; settings: dose 0.3-3 µM; summary of the method: as §3
[10] = target: T1, Histone-lysine N-methyltransferase EHMT2 (Homo sapiens); assay: Inhibition of G9a in human PC-3 cells assessed as effect on H4k20me3 levels at 0.3 to 3 uM after 72 hrs by Western blot analysis; assay type: cell-based; settings: dose 0.3-3 µM; summary of the method: as §3
[11] = Cytotoxicity against human PBMC cells assessed as effect on cell viability after 48 hrs by Cell-titerGlo assay; assay type: toxicity, cell-based
Summary of the method: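 PBMCs from two human donors were pooled and grown in AIM-V medium. Cells were treated with compound for 48 h. Viability was read by CellTiter-Glo endpoint.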

MDA-MB-231 [12] = assay: Antiproliferative activity against human MDA-MB-231 cells assessed as inhibition of colony formation at 10 uM after 14 days by crystal violet staining based clonogenic assay; assay type: functional, cell-based; settings: time 14.0 day; summary of the method: as §2

inhibition [4] | Drug uptake [5] | inhibition [6] | Drug uptake [7] | inhibition [8] | inhibition [9] | inhibition [10] | SMILES | Activity (HL-60) | Activity (MDA-MB-231 [1]) | Activity (MV4-11 [2]) | inhibition (Mus musculus) | Activity (MV4-11 [3]) | Activity (MCF7) | Activity [11] | Activity (MDA-MB-231 [12])
inactive | Active | inactive | Active | inactive | inactive | inactive | COc1cc2c(cc1OCCCN1CCCC1)N=C(N)C21CCC1 | Active | inactive | Active | Active | Active | inactive | Non-Toxic | 
 |  |  |  |  |  |  | COc1cc2c(NC3CCN(C(C)C)CC3)nc(C3CCCCC3)nc2cc1OCCCN1CCCC1 |  |  |  |  |  |  |  | Active
